From ChEMBL document CHEMBL3421595, “Design and Synthesis of New α-Naphthoflavones as Cytochrome P450 (CYP) 1B1 Inhibitors To Overcome Docetaxel-Resistance Associated with CYP1B1 Overexpression” (J Med Chem, 2015)

How the values were obtained:
Cytochrome P450 1B1 [1] = target: T1, Cytochrome P450 1B1 (Homo sapiens, UniProt Q16678); experiment: Inhibition of human CYP1B1 assessed as reduction in 7-ethoxyresorufin O-deethylation activity by fluorescence based EROD assay
T1 sequence (Q16678 whole entry): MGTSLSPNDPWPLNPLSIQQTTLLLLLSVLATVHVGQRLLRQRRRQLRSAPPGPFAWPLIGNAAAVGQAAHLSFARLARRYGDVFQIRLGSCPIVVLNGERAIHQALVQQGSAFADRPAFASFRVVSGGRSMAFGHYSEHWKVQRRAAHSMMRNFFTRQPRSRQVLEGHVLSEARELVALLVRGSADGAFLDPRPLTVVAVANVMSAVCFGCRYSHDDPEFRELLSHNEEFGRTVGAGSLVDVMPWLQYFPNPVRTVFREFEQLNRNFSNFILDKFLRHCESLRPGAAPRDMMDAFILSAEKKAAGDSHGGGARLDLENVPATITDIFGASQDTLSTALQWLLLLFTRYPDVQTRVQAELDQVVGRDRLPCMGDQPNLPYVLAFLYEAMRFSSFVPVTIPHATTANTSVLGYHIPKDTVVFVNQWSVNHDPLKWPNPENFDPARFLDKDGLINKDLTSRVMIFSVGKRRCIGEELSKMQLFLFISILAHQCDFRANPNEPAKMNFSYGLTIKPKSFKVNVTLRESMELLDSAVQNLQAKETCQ
Method in brief: (§1)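 Recombinant human CYP1B1, 1A1 and 1A2 in a standard EROD assay. NADPH regeneration system: 1.3 mM NADP+, 3.3 mM G-6-P, 0.5 U/mL G6-PD. Incubation time 35 min for CYP1B1, 15 min for 1A1 and 50 min for 1A2. IC50 by Probit analysis; selectivity taken as the ratio of IC50 values.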

Cytochrome P450 1A1 = target: T2, Cytochrome P450 1A1 (Homo sapiens, UniProt P04798); experiment: Inhibition of human CYP1A1 assessed as reduction in 7-ethoxyresorufin O-deethylation activity by fluorescence based EROD assay; type: ADME
T2 sequence (P04798 whole entry): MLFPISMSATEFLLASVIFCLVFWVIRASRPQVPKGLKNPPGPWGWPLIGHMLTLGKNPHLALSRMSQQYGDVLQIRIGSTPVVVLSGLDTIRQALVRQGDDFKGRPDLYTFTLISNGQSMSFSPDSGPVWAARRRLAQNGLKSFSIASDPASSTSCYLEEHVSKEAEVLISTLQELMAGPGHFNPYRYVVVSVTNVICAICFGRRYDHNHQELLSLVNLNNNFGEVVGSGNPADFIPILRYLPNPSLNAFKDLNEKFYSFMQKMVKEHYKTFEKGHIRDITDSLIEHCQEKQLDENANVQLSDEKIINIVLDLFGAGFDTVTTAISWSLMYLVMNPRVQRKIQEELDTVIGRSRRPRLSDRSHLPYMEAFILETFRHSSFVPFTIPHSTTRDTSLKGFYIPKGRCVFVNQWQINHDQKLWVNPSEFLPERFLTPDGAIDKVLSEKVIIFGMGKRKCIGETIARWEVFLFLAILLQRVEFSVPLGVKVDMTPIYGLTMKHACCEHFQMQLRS
Method in brief: as §1, with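 “assay. 7-Ethoxyresorufin fixed at 150 nM.” for “assay.”, “1A2. Resorufin fluorescence read at ex 545 / em 590 nm.” for “1A2.”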

Cytochrome P450 1A2 = target: T3, Cytochrome P450 1A2 (Homo sapiens, UniProt P05177); experiment: Inhibition of human CYP1A2 assessed as reduction in 7-ethoxyresorufin O-deethylation activity by fluorescence based EROD assay; type: ADME; method in brief: as §1
T3 sequence (P05177 whole entry): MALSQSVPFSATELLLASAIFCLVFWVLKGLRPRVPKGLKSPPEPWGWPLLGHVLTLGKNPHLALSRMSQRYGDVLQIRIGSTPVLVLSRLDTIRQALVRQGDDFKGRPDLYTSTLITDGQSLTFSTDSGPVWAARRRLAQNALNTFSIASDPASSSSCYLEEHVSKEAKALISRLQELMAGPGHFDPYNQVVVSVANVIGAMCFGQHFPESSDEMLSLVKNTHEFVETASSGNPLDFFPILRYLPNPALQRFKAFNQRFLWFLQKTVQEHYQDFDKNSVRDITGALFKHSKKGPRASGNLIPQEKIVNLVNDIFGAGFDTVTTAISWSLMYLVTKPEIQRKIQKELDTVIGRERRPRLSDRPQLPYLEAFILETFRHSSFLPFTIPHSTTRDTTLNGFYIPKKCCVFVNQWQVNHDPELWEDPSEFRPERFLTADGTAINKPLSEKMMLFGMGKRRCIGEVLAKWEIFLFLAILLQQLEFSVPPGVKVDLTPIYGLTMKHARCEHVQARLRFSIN

Homo sapiens [2] = species: Homo sapiens; experiment: Selectivity index, ratio of IC50 for human CYP1A1 to IC50 for human CYP1B1
Method in brief: as §1, with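 “assay. 7-Ethoxyresorufin fixed at 150 nM.” for “assay.”, “1A2. Resorufin fluorescence read at ex 545 / em 590 nm.” for “1A2.”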

Homo sapiens [3] = species: Homo sapiens; experiment: Selectivity index, ratio of IC50 for human CYP1A2 to IC50 for human CYP1B1
Method in brief: as §1, with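 “assay. 7-Ethoxyresorufin fixed at 150 nM.” for “assay.”, “1A2. Resorufin fluorescence read at ex 545 / em 590 nm.” for “1A2.”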

Cytochrome P450 1B1 [4] = target: T1, Cytochrome P450 1B1; experiment: Potency index, ratio of IC50 for ANF to IC50 for compound against human CYP1B1 assessed as reduction in 7-ethoxyresorufin O-deethylation activity by fluorescence based EROD assay; conditions: read-out: Ratio IC50
Method in brief: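 Recombinant human CYP1B1 EROD assay with 150 nM 7-ethoxyresorufin. NADPH regeneration system (1.3 mM NADP+, 3.3 mM G-6-P, 0.5 U/mL G6-PD) replaced NADPH. Incubated 35 min; resorufin fluorescence read at ex 545/em 590 nm. IC50 by Probit analysis. ANF was the positive control in the same assay, and the index divides its IC50 by the compound's IC50.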

SMILES	IC50 (Cytochrome P450 1B1 [1])	IC50 (Cytochrome P450 1A1)	IC50 (Cytochrome P450 1A2)	Ratio IC50 (Homo sapiens [2])	Ratio IC50 (Homo sapiens [3])	selectivity ratio (Cytochrome P450 1B1 [4])
COc1ccc(OC)c2c1c(OC)cc1c(=O)cc(-c3ccc(OCc4ccccc4)cc3)oc12	771 nM	67.8 nM	43 nM	0.09	0.06	
COc1ccc(-c2cc(=O)c3cc(OC)c4c(OC)ccc(OC)c4c3o2)cc1OC	2.5 nM	11.5 nM	19.3 nM	4.6	7.7	
COc1cc(-c2cc(=O)c3cc(OC)c4c(OC)ccc(OC)c4c3o2)cc(OC)c1OC	9.8 nM	22.5 nM	23.5 nM	2.3	2.4	
COc1ccc(OC)c2c1c(OC)cc1c(=O)c(O)c(-c3ccc(F)cc3)oc12	0.8 nM	11.8 nM	57.6 nM	15	72	
COc1ccc(OC)c2c1c(OC)cc1c(=O)cc(-c3cccc(F)c3)oc12		11.5 nM	36.7 nM	267	853	
COc1ccc(OC)c2c1c(OC)cc1c(=O)c(OCCOC(=O)[C@@H](N)C(C)C)c(-c3cccc(F)c3)oc12	114 nM	192 nM	68.3 nM	1.7	0.6	
COc1ccc(OC)c2c1c(OC)cc1c(=O)c(OCCOC(=O)[C@H](C)N)c(-c3cccc(F)c3)oc12	98.4 nM	39.4 nM	85.9 nM	0.4	0.87	
COc1ccc(OC)c2c1c(OC)cc1c(=O)cc(-c3ccc(OCc4ccccc4)c(OCc4ccccc4)c3)oc12	> 100000 nM	535 nM	96.9 nM			
COc1ccc(OC)c2c1c(OC)cc1c(=O)c(O)c(-c3ccccc3F)oc12	1.2 nM	27.5 nM	29.4 nM	23	25	
COc1ccc(OC)c2c1c(OC)cc1c(=O)cc(-c3cccc(Cl)c3)oc12	0.3 nM	6.4 nM	61.1 nM	21	204	
COc1ccc(OC)c2c1c(OC)cc1c(=O)c(O)c(-c3cccc(Cl)c3)oc12	3.5 nM	46 nM	42.5 nM	13	12	
COc1ccc(OC)c2c1c(OC)cc1c(=O)cc(-c3ccccc3Cl)oc12	1.1 nM	19.2 nM	58 nM	17.5	53	
COc1ccc(OC)c2c1c(OC)cc1c(=O)c(OCCCCOC(=O)CN)c(-c3cccc(F)c3)oc12	37 nM	70.2 nM	122 nM	1.9	3.3	
COc1ccc(OC)c2c1c(OC)cc1c(=O)c(O)c(-c3ccccc3)oc12	2.3 nM	31.6 nM	34.4 nM	14	15	
COc1ccc(OC)c2c1c(OC)cc1c(=O)c(O)c(-c3ccc(Cl)cc3)oc12	5 nM	26.9 nM	83.3 nM	5.4	17	
COc1ccc(OC)c2c1c(OC)cc1c(=O)cc(-c3ccccc3F)oc12	0.2 nM	5.9 nM	22.1 nM	29.5	111	
COc1ccc(OC)c2c1c(OC)cc1c(=O)cc(-c3ccc(F)cc3)oc12	0.3 nM	9.8 nM	15.4 nM	33	51	
COc1ccc(OC)c2c1c(OC)cc1c(=O)c(OCCCCCCOC(=O)CN)c(-c3cccc(F)c3)oc12	68.8 nM	36.2 nM	120 nM	0.53	1.7	
COc1ccc(OC)c2c1c(OC)cc1c(=O)c(O)c(-c3cccc(F)c3)oc12	0.3 nM	66.9 nM	26.5 nM	223	88	
COc1ccc(OC)c2c1c(OC)cc1c(=O)cc(-c3ccccc3)oc12	0.2 nM	4.8 nM	16.1 nM	24	81	6
COc1ccccc1-c1cc(=O)c2cc(OC)c3c(OC)ccc(OC)c3c2o1	9 nM	18.8 nM	13.5 nM	2.1	1.5	
COc1ccc(-c2cc(=O)c3cc(OC)c4c(OC)ccc(OC)c4c3o2)cc1	1.1 nM	12.9 nM	16.4 nM	12	15	
COc1ccc(OC)c2c1c(OC)cc1c(=O)cc(-c3ccccc3O)oc12	62.9 nM	12.1 nM	50.6 nM	0.19	0.8	
COc1ccc(OC)c2c1c(OC)cc1c(=O)cc(-c3ccc(Cl)cc3)oc12	0.2 nM	1.8 nM	27.7 nM	9	139	
COc1ccc(OC)c2c1c(OC)cc1c(=O)c(O)c(-c3ccccc3Cl)oc12	1.6 nM	32.9 nM	49.6 nM	21	31	
COc1ccc(OC)c2c1c(OC)cc1c(=O)c(OCCOC(=O)CN)c(-c3cccc(F)c3)oc12	19.6 nM	13.6 nM	56.2 nM	0.69	2.9	
COc1ccc(OC)c2c1c(OC)cc1c(=O)c(OCCCCCCCCOC(=O)CN)c(-c3cccc(F)c3)oc12	12.3 nM	20.2 nM	129 nM	1.6	10	
COc1ccc(OC)c2c1c(OC)cc1c(=O)cc(-c3ccc(O)cc3)oc12	643 nM	114 nM	58.4 nM	0.18	0.09	
